Source: ChEMBL document CHEMBL1133511, “Contribution of the adenine base to the activity of adenophostin A investigated using a base replacement strategy” (J Med Chem, 2000)

Columns and labels:
[1] = Tested for equilibrium competition binding to InsP3 receptor in hepatic membranes using 1.3-1.8 nM [3H]Ins(1,4,5)P3 as the radioligand.; assay type: functional, cell membranes, Rattus norvegicus, Liver, Membrane
Procedure, shortened: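 Rat liver membranes (perfused, homogenized, Percoll-purified), 0.1 mg protein/tube in 50 mM Tris, 1 mM EDTA, pH 8.3, incubated 5 min at 4 °C with [3H]Ins(1,4,5)P3 plus competing ligand; bound separated by centrifugation (20000g, 5 min), counted by scintillation. Kd and Hill coefficient from equilibrium competition; means ± SEM of 4 independent experiments.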

Rattus norvegicus [2] = species: Rattus norvegicus; test: Tested for concentration of ligand causing half maximal response of Calcium ion release from permeabilised hepatocytes; assay type: functional; conditions: Hepatocyte
Procedure, shortened: (§1)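 Permeabilized rat hepatocytes loaded to steady state with 45Ca2+ (5 min, 37 °C) in cytosol-like medium (140 mM KCl, 20 mM NaCl, 2 mM MgCl2, 1 mM EGTA, 300 µM CaCl2, 20 mM Pipes, pH 7.0) with 1.5 mM ATP, creatine phosphate/kinase, 10 µM FCCP; 1.25 µM thapsigargin added, 30 s later agonist for 60 s; store 45Ca2+ by rapid filtration. Four-parameter logistic fit; means ± SEM, 6-15 experiments.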

Rattus norvegicus [3] = species: Rattus norvegicus; test: Tested for percentage of intracellular calcium ion stores released in rat hepatocytes; assay type: functional, Hepatocyte; procedure, shortened: as §1

Row | Ki [1] | Compound | EC50 (Rattus norvegicus [2]) | Max response (Rattus norvegicus [3])
1 | 0.45 nM | Nc1ncnc2c1ncn2[C@@H]1O[C@H](CO)[C@@H](O[C@H]2O[C@@H](CO)[C@@H](OP(=O)(O)O)[C@H](OP(=O)(O)O)[C@@H]2O)[C@H]1OP(=O)(O)O | 14 nM | 51%
2 | 2.72 nM | O=P(O)(O)O[C@@H]1[C@H](O)[C@@H](O)[C@@H](OP(=O)(O)O)[C@H](OP(=O)(O)O)[C@@H]1O | 119 nM | 55%
3 | 2.19 nM | O=P(O)(O)O[C@@H]1[C@H](O)[C@@H](O[C@H]2[C@@H](OP(=O)(O)O)[C@H](n3ccnc3)O[C@@H]2CO)O[C@@H](CO)[C@H]1OP(=O)(O)O | 108 nM | 57%
4 | 0.8 nM | O=P(O)(O)O[C@@H]1[C@H](O)[C@@H](O[C@H]2[C@@H](OP(=O)(O)O)[C@H](n3cnc4cncnc43)O[C@@H]2CO)O[C@@H](CO)[C@H]1OP(=O)(O)O [PURINOPHOSTIN] | 18 nM | 52%
